Experimental data from ChEMBL document CHEMBL1131182, “Anti-AIDS agents. 34. Synthesis and structure-activity relationships of betulin derivatives as anti-HIV agents” (J Med Chem, 1998).

Tests used:
[1] = Therapeutic Index is the […] of the IC50 to that of EC50; type: cell-based; conditions: human, H9 cells; read-out: TI
H9 [2] = assay: Anti-HIV activity against acutely infected H9 lymphocytes. Activity expressed as concentration of compound toxic to 50% of mock-infected H9 cells.; type: functional, cell-based; conditions: Homo sapiens
In short: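 Uninfected H9 cells were exposed to DMSO-dissolved samples (screen 100, 20, 4, 0.8 µg/mL final) for 4 days at 37 °C, 5% CO2. Remaining cells were counted with a counter against medium-only controls. IC50 is the concentration toxic to 50% of mock-infected cells; at least two experiments averaged.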

H9 [3] = assay: Anti-HIV activity against acutely infected H9 lymphocytes. Activity expressed as concentration of compound able to suppress HIV replication by 50%.; type: functional, cell-based; conditions: Homo sapiens
In short: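 H9 cells (RPMI 1640, 10% FCS, L-glutamine, 37 °C, 5% CO2, log phase) infected 1 h with HIV-1 IIIB at MOI 0.1-0.01, washed and plated at 4 × 10^5 cells/mL with DMSO-dissolved samples (screen 100, 20, 4, 0.8 µg/mL final, further dilutions for actives). After 4 days, supernatant p24 was measured by antigen-capture ELISA against a standard curve. EC50 is 50% suppression of replication; at least two experiments averaged.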

SMILES	selectivity ratio [1]	IC50 (H9 [2]) [µM]	EC50 (H9 [3]) [µM]
C=C(C)[C@@H]1CC[C@]2(COC(=O)CC(C)(C)CC(=O)O)CC[C@]3(C)[C@H](CC[C@@H]4[C@@]5(C)CCC(=O)C(C)(C)[C@@H]5CC[C@]43C)[C@@H]12	2.9		
C=C(C)[C@@H]1CC[C@]2(COC(=O)CC(C)CC(=O)O)CC[C@]3(C)[C@H](CC[C@@H]4[C@@]5(C)CC[C@H](OC(=O)CC(C)CC(=O)O)C(C)(C)[C@@H]5CC[C@]43C)[C@@H]12 (stereo partly specified)	5310	20.7	0.0039
C=C(C)[C@@H]1CC[C@]2(C(=O)O)CC[C@]3(C)[C@H](CC[C@@H]4[C@@]5(C)CC[C@H](OC(=O)C(C)(C)CC(=O)O)C(C)(C)[C@@H]5CC[C@]43C)[C@@H]12	5.9		
C=C(C)[C@@H]1CC[C@]2(COC(=O)CC(C)(CC)CC(=O)O)CC[C@]3(C)[C@H](CC[C@@H]4[C@@]5(C)CC[C@H](OC(=O)CC(C)(CC)CC(=O)O)C(C)(C)[C@@H]5CC[C@]43C)[C@@H]12 (stereo partly specified)	3480		
C=C(C)[C@@H]1CC[C@]2(COC(=O)CC(C)(C)CC(=O)O)CC[C@]3(C)[C@H](CC[C@@H]4[C@@]5(C)CC[C@@H](OC(=O)CC(C)(C)CC(=O)O)C(C)(C)[C@@H]5CC[C@]43C)[C@@H]12	< 2.4	33.6	> 13.8
C=C(C)[C@@H]1CC[C@]2(CO)CC[C@]3(C)[C@H](CC[C@@H]4[C@@]5(C)CC=CC(C)(C)[C@@H]5CC[C@]43C)[C@@H]12	2.7		
C=C(C)[C@@H]1CC[C@]2(COC(=O)CC(C)(C)CC(=O)O)CC[C@]3(C)[C@H](CC[C@@H]4[C@@]5(C)CC[C@H](OC(=O)CC(C)(C)CC(=O)O)C(C)(C)[C@@H]5CC[C@]43C)[C@@H]12	21500		
C=C(C)[C@@H]1CC[C@]2(COC(=O)CC3(CC(=O)O)CCCC3)CC[C@]3(C)[C@H](CC[C@@H]4[C@@]5(C)CC=CC(C)(C)[C@@H]5CC[C@]43C)[C@@H]12	4.3	36.2	8.5
C=C(C)[C@@H]1CC[C@]2(COC(=O)CCC(=O)O)CC[C@]3(C)[C@H](CC[C@@H]4[C@@]5(C)CC[C@H](OC(=O)CCC(=O)O)C(C)(C)[C@@H]5CC[C@]43C)[C@@H]12	9.3	35.3	3.8
CC(CC(=O)O)CC(=O)OC[C@]12CC[C@@H](C(C)C)[C@@H]1[C@H]1CC[C@@H]3[C@@]4(C)CC[C@H](OC(=O)CC(C)CC(=O)O)C(C)(C)[C@@H]4CC[C@@]3(C)[C@]1(C)CC2 (stereo partly specified)	325	19.2	0.059
C=C(C)[C@@H]1CC[C@]2(COC(C)=O)CC[C@]3(C)[C@H](CC[C@@H]4[C@@]5(C)CC[C@H](OC(C)=O)C(C)(C)[C@@H]5CC[C@]43C)[C@@H]12 [BETULIN DIACETATE]	< 1	> 190	> 190
C=C(C)[C@@H]1CC[C@]2(CO)CC[C@]3(C)[C@H](CC[C@@H]4[C@@]5(C)CC[C@@H](O)C(C)(C)[C@@H]5CC[C@]43C)[C@@H]12 [3-EPI-BETULIN]	3.4	12.3	3.62
C=C(C)[C@@H]1CC[C@]2(COC(=O)CC(C)(C)CC(=O)O)CC[C@]3(C)[C@H](CC[C@@H]4[C@@]5(C)CC[C@H](O)C(C)(C)[C@@H]5CC[C@]43C)[C@@H]12	7.8		
C=C(COC(C)=O)[C@@H]1CC[C@]2(COC(C)=O)CC[C@]3(C)[C@H](CC[C@@H]4[C@@]5(C)CC[C@H](OC(C)=O)C(C)(C)[C@@H]5CC[C@]43C)[C@@H]12	2.5	25	10.2
CC(C)[C@@H]1CC[C@]2(COC(=O)CC(C)(C)CC(=O)O)CC[C@]3(C)[C@H](CC[C@@H]4[C@@]5(C)CC[C@H](OC(=O)CC(C)(C)CC(=O)O)C(C)(C)[C@@H]5CC[C@]43C)[C@@H]12	2250		
C=C(C)[C@@H]1CC[C@]2(/C=N/O)CC[C@]3(C)[C@H](CC[C@@H]4[C@@]5(C)CC/C(=N\O)C(C)(C)[C@@H]5CC[C@]43C)[C@@H]12 [BETULIN-3,28-DIOXIME]	5.1	5.47	1.07
C=C(C)[C@@H]1CC[C@]2(CO)CC[C@]3(C)[C@H](CC[C@@H]4[C@@]5(C)CC[C@H](O)C(C)(C)[C@@H]5CC[C@]43C)[C@@H]12 [BETULIN]	1.9		

SMILES	selectivity ratio [1]	IC50 (H9 [2]) [µM]	EC50 (H9 [3]) [µM]
C=C(C)[C@@H]1CC[C@]2(C(=O)O)CC[C@]3(C)[C@H](CC[C@@H]4[C@@]5(C)CC[C@H](OC(=O)COCC(=O)O)C(C)(C)[C@@H]5CC[C@]43C)[C@@H]12	1170		
C=C(CO)[C@@H]1CC[C@]2(CO)CC[C@]3(C)[C@H](CC[C@@H]4[C@@]5(C)CC[C@H](O)C(C)(C)[C@@H]5CC[C@]43C)[C@@H]12 [30-HYDROXY-BETULIN]	2.8	> 140	50.8
C=C(C)[C@@H]1CC[C@]2(COC(=O)C34CC5CC(CC(C5)C3)C4)CC[C@]3(C)[C@H](CC[C@@H]4[C@@]5(C)CC[C@H](OC(=O)CC(C)(C)CC(=O)O)C(C)(C)[C@@H]5CC[C@]43C)[C@@H]12	> 44.8	> 134	2.98
C=C(COC(=O)CC1(CC(=O)O)CCCC1)[C@@H]1CC[C@]2(COC(=O)CC3(CC(=O)O)CCCC3)CC[C@]3(C)[C@H](CC[C@@H]4[C@@]5(C)CC[C@H](OC(=O)CC6(CC(=O)O)CCCC6)C(C)(C)[C@@H]5CC[C@]43C)[C@@H]12	1190	6.99	0.0054
C=C(C)[C@@H]1CC[C@]2(COC(=O)CC3(CC(=O)O)CCCC3)CC[C@]3(C)[C@H](CC[C@@H]4[C@@]5(C)CC[C@H](OC(=O)CC6(CC(=O)O)CCCC6)C(C)(C)[C@@H]5CC[C@]43C)[C@@H]12	267		
C=C(COC(=O)CC(C)(C)CC(=O)O)[C@@H]1CC[C@]2(COC(=O)CC(C)(C)CC(=O)O)CC[C@]3(C)[C@H](CC[C@@H]4[C@@]5(C)CC[C@H](OC(=O)CC(C)(C)CC(=O)O)C(C)(C)[C@@H]5CC[C@]43C)[C@@H]12	389	17.5	0.045
C=C(C)[C@@H]1CC[C@]2(C=O)CC[C@]3(C)[C@H](CC[C@@H]4[C@@]5(C)CCC(=O)C(C)(C)[C@@H]5CC[C@]43C)[C@@H]12 [BETULONAL]	1.1	49	45.6
C=C(C)[C@@H]1CC[C@]2(COC(=O)CCCC(=O)O)CC[C@]3(C)[C@H](CC[C@@H]4[C@@]5(C)CC[C@H](OC(=O)CCCC(=O)O)C(C)(C)[C@@H]5CC[C@]43C)[C@@H]12	6.8	25.8	3.8
C=C(C)[C@@H]1CC[C@]2(CNC(=O)CC3(CC(=O)O)CCCC3)CC[C@]3(C)[C@H](CC[C@@H]4[C@@]5(C)CC[C@H](NC(=O)CC6(CC(=O)O)CCCC6)C(C)(C)[C@@H]5CC[C@]43C)[C@@H]12	3.1	15	4.81
CC(C)[C@@H]1CC[C@]2(COC(=O)CCCC(=O)O)CC[C@]3(C)[C@H](CC[C@@H]4[C@@]5(C)CC[C@H](OC(=O)CCCC(=O)O)C(C)(C)[C@@H]5CC[C@]43C)[C@@H]12	17	26.3	1.6
C=C(C)[C@@H]1CC[C@]2(COC(=O)CC3(CC(=O)O)CCCC3)CC[C@]3(C)[C@H](CC[C@@H]4[C@@]5(C)CCC(=O)C(C)(C)[C@@H]5CC[C@]43C)[C@@H]12	3	12.8	4.3
CC(C)[C@@H]1CC[C@]2(COC(=O)CC3(CC(=O)O)CCCC3)CC[C@]3(C)[C@H](CC[C@@H]4[C@@]5(C)CC[C@H](OC(=O)CC6(CC(=O)O)CCCC6)C(C)(C)[C@@H]5CC[C@]43C)[C@@H]12	37		
CCC(C)(CC(=O)O)CC(=O)OC[C@]12CC[C@@H](C(C)C)[C@@H]1[C@H]1CC[C@@H]3[C@@]4(C)CC[C@H](OC(=O)CC(C)(CC)CC(=O)O)C(C)(C)[C@@H]4CC[C@@]3(C)[C@]1(C)CC2 (stereo partly specified)	248		
C=C(C)[C@@H]1CC[C@]2(COC(=O)CC(C)(C)CC(=O)O)CC[C@]3(C)[C@H](CC[C@@H]4[C@@]5(C)CC=CC(C)(C)[C@@H]5CC[C@]43C)[C@@H]12	5.2		
CC(C)[C@@H]1CC[C@]2(COC(=O)CCC(=O)O)CC[C@]3(C)[C@H](CC[C@@H]4[C@@]5(C)CC[C@H](OC(=O)CCC(=O)O)C(C)(C)[C@@H]5CC[C@]43C)[C@@H]12	6.2	28.8	4.7
C=C(C)[C@@H]1CC[C@]2(COC(=O)CC3(CC(=O)O)CCCC3)CC[C@]3(C)[C@H](CC[C@@H]4[C@@]5(C)CC[C@H](O)C(C)(C)[C@@H]5CC[C@]43C)[C@@H]12	6.1	13.3	2.1
C=C(C)[C@@H]1CC[C@]2(CNC(=O)CC(C)(C)CC(=O)O)CC[C@]3(C)[C@H](CC[C@@H]4[C@@]5(C)CC[C@H](NC(=O)CC(C)(C)CC(=O)O)C(C)(C)[C@@H]5CC[C@]43C)[C@@H]12	36.6	20.6	0.57
